From PubChem
M1 antag: M1 muscarinic receptor (rat) antagonism | 64,000 compounds, 3.4% hits | P08482 | AID 628 | CHO-M1 cells, Fluo-4 calcium, ACh EC80 antagonist mode; stronger effect = lower value | B-score at 10 µM;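 active means calcium fluorescence response, raw or row-and-column corrected B-score, differing from the plate sample mean either way at a set confidence level, mostly lower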
SF1 activator: activators of human nuclear receptor SF-1 | Q13285 | CHO-K1 Gal4-SF-1 LBD luciferase reporter; % increase over DMSO SF-1-specific signal | activation, % at 10 µM | 65,000 compounds, 1.9% hits | AID 522;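 active means activation above the mean activation of all tested compounds plus 3 SD, cut at about 50% in these data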
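Assay system: CHO-K1 cells co-transfected with Gal4 DBD–human SF-1 LBD, 5xGal4 luciferase reporter; doses: 10 µM only; incubation: 20 h compound exposure at 37 °C after 1 h cell settling; signal: luciferase light emission; evaluation: percent activation versus DMSO; repeats: one test per compound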
D1 allo mod: D1 dopamine receptor (human) allosteric modulation; P21728; B-score at 10 µM; HEK293 D1, CRE-luciferase, dopamine EC30 potentiation; actives deviate in either direction; AID 641; 58,000 compounds, 5.9% hits;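 active means luminescence count or its row- and column-corrected plate score outside the 99.7% band of the plate's sample wells, on either side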
Target sequence (P21728 whole entry, looked up): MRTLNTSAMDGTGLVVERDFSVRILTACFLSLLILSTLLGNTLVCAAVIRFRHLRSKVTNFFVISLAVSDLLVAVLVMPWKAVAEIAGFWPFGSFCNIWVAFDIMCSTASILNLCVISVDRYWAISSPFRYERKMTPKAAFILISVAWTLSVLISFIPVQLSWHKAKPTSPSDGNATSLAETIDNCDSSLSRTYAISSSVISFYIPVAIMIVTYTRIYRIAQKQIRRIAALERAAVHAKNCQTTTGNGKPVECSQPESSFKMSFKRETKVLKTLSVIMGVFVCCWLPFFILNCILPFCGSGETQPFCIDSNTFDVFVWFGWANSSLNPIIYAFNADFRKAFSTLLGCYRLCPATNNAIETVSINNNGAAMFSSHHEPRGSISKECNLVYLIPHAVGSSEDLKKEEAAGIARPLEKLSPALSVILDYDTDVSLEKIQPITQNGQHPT
M1 ag: activates the M1 muscarinic receptor. 64,000 compounds, 3% hits. B-score at 10 µM. CHO-M1 cells, Fluo-4 calcium fluorescence, agonist mode; stronger effect = higher value;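 active means fluorescence rise, raw or as B-score row- and column-corrected plate score, outside the 99.7% band of its plate's samples, either direction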
mHtt clearance: compounds clearing mutant huntingtin protein | HeLa Exon1htt(103Q)mCFP, aggregate imaging; zero = plate's median compound well | inhibition, % at 1.5 µM | AID 853 | 47,000 compounds, 0.42% hits;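 active means inhibition of aggregate fluorescence above about 70%, also judged a hit by eye on the cell image, limit read from the data, passing the limit was not always enough; inconclusive means no rule stated for this call; inactive means not judged a hit on image review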;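 further: cells exposed to compound for three days before fixation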
RORa activator: activates the human nuclear receptor RORA; P35398; activation, % at 10 µM; CHO-K1 Gal4-RORA LBD luciferase reporter, luminescence; percent increase over mock-subtracted basal signal; 65,000 compounds, 1.5% hits;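 active means activation above the mean of all tested compounds plus 3 SD, cut at about 49% in these data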;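 further: 0% = DMSO-treated RORA cells and 100% = added signal equal to DMSO minus mock-transfected cells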
M1 ag confirm: rat M1 muscarinic agonism, confirmation. shares compounds with M1 ag. CHO-M1 cells, Fluo-4 calcium fluorescence, agonist mode; actives lie on both sides. fluorescence change (max-min) at 10 µM. 1,700 compounds, 19% hits;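 active means fluorescence change differs from the solvent-only DMSO control mean at a set confidence level in both duplicate runs; inconclusive means differs from solvent-only control mean in just one of two runs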;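 further: an EC20 dose of acetylcholine follows compound addition during the same imaging run; raw fluorescence intensity difference in instrument units with no normalization to controls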
M4 agonist ctr: activates rat M4 receptor in counter-screen for M1 agonists; shares compounds with M1 ag; CHO M4/Gqi5 cells, Fluo-4 calcium fluorescence, agonist mode; actives lie on both sides; fluorescence change (max-min) at 10 µM; 1,700 compounds, 9% hits;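 active means fluorescence change differing from the plate's solvent-only control wells at 99.7% confidence in both duplicates, whether higher or lower; inconclusive means differs from solvent controls in only one of two duplicates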
* marks the source's active call; other numbers are inactive results. An excerpt weighted towards active compounds, which were near 11% of everything screened.

`Cn1c(CN2CCCCC2)nc2cc(NS(=O)(=O)c3ccc(Cl)cc3)ccc21` gave M1 antag -0.865, SF1 activator 2.5, D1 allo mod 0.522, M1 ag -1.62, mHtt clearance -35.3 and RORa activator 3.5.
Screening CCN(CC)CCCNc1cc2n(c(=O)n1)CCc1cc(OC)c(OC)cc1-2 returned M1 antag -0.0106, SF1 activator -10.0, D1 allo mod 0.199, M1 ag -0.576, mHtt clearance -24.9 and RORa activator -3.9.
CN(C)c1ccc(NC(=O)c2sc(SCC(=O)Nc3nccs3)nc2N)cc1 was read as M1 antag -0.922, SF1 activator 25.1, M1 ag 7.09*, RORa activator 24.6, M1 ag confirm -26.5 and M4 agonist ctr inconclusive.
Screening O=[n+]1c2c(n([O-])c3cc(F)ccc31)CCCC2 returned M1 antag -0.239, SF1 activator 11.9, D1 allo mod 0.0512, M1 ag -0.337, mHtt clearance -35.0 and RORa activator 24.5.
Screening Cc1cc(C)n(-c2ccc(C(=O)Nc3ccccn3)cc2)n1 returned M1 antag 0.215, SF1 activator 29.2, D1 allo mod -4.13*, M1 ag -0.8, mHtt clearance 24.7 and RORa activator 18.6.
`CNC(=O)C1CC(=O)N(Cc2ccccc2)C(=Nc2ccc(OC)cc2)S1` (centres undefined) gave M1 antag -0.819, SF1 activator -3.3, D1 allo mod -0.0263, M1 ag 10.3*, RORa activator 15.5, M1 ag confirm inconclusive and M4 agonist ctr inconclusive.
`COc1ccc2oc(-c3ccccc3)c(C(=O)N3CCOCC3)c2c1` gave M1 antag -0.000463, SF1 activator -3.2, D1 allo mod 1.82, M1 ag 3.99*, mHtt clearance 32.2, RORa activator -1.3, M1 ag confirm -23.9 and M4 agonist ctr -31.8.
`CCC(=O)N1CCN(c2ccc(NC(=O)c3ccc4c(c3)OCO4)cc2)CC1` gave M1 antag -1.01, SF1 activator 9.9, D1 allo mod -0.336, M1 ag 0.191, mHtt clearance -11.9 and RORa activator 25.0.
Screening Cc1ccccc1CN(c1ccc(C(=O)N2CCCC2)cc1)S(C)(=O)=O returned M1 antag 0.366, SF1 activator -7.4, D1 allo mod -0.142, M1 ag 3.24*, RORa activator -0.8, M1 ag confirm 16.1 and M4 agonist ctr -2.01.
Screening C1=CN2CCC1C(c1ccccc1)C2 (centres undefined) returned M1 antag -7.97*, SF1 activator 4.8, D1 allo mod -0.313, M1 ag 43.8*, mHtt clearance -0.9, RORa activator -4.4, M1 ag confirm 428* and M4 agonist ctr 7.55.
`Cc1ccc(C2C3=C(CC(C)(C)CC3=O)N(CCN3CCOCC3)C3=C2C(=O)CC(C)(C)C3)cc1` gave SF1 activator 2.4, D1 allo mod 0.0602, mHtt clearance -55.6 and RORa activator 9.0.
Screening N#C/C(=C\c1ccc(O)c(O)c1)S(=O)(=O)c1ccccc1 returned M1 antag 0.516, SF1 activator -5.4, D1 allo mod 0.0412, M1 ag 22*, mHtt clearance 6.4, RORa activator -7.3, M1 ag confirm 33.4 and M4 agonist ctr 14.8.
For Fc1ccc(-c2nnc(-c3ccc(Cl)cc3)o2)cc1 the results were M1 antag 0.221, SF1 activator 38.2, D1 allo mod -1.55, M1 ag -0.179 and RORa activator 56.1*.
Screening CCn1nc(C)c(/C=C2\CCCC3=C2OC(N)=C(C#N)C3c2c(C)nn(CC)c2C)c1C (centres undefined) returned M1 antag 0.497, SF1 activator -12.2, D1 allo mod 0.0251, M1 ag 13.8*, RORa activator -25.1, M1 ag confirm 100* and M4 agonist ctr inconclusive.
`Clc1ccc(-c2nnc(-c3ccccc3)o2)c(Cl)c1` gave M1 antag 0.229, SF1 activator -11.3, D1 allo mod -1.09, M1 ag -0.352 and RORa activator -6.9.
`c1ccc(Cn2nnnc2C(c2cccnc2)N2CCN(c3ccccc3)CC2)cc1` (centres undefined) gave M1 antag -1.07, SF1 activator 6.3, D1 allo mod -0.125, M1 ag 6.09*, mHtt clearance 37.3, RORa activator -16.3, M1 ag confirm inconclusive and M4 agonist ctr inconclusive.
For Cc1ccnc(SCCn2c(N3CCN(c4ccccc4)CC3)nc3c2c(=O)[nH]c(=O)n3C)n1 the results were M1 antag 0.0531, SF1 activator 30.8, D1 allo mod -4.47*, M1 ag 6.38*, RORa activator -2.4, M1 ag confirm -7.79 and M4 agonist ctr inconclusive.
Screening Cn1c(=O)c2c(-c3ccccc3)n(-c3ccccc3O)cc2n(C)c1=O returned M1 antag 0.183, SF1 activator 11.7, D1 allo mod 2.37, M1 ag -1.28, mHtt clearance -6.9 and RORa activator 19.8.
For COCCn1c(C)cc(C(=O)CSc2nc(C)nc3sc4c(c23)CCC4)c1C the results were M1 antag 0.519, SF1 activator -17.3, D1 allo mod 1.49, M1 ag -0.0202, mHtt clearance -24.1 and RORa activator -8.6.
CCOC(=O)C1CCN(C(=O)Nc2ccc3nc(-c4ccco4)c(-c4ccco4)nc3c2)CC1 was read as M1 antag -11.7*, SF1 activator -3.6, D1 allo mod -1.51, M1 ag 83.6*, mHtt clearance 2.3, RORa activator -1.3, M1 ag confirm 392* and M4 agonist ctr inconclusive.
CC1CCN(c2oc(-c3ccccc3Cl)nc2C#N)CC1 was read as M1 antag -0.233, SF1 activator 43.5, M1 ag -0.513 and RORa activator 40.7.
`COc1ccc(C(=O)N2CCCCC2)cc1S(=O)(=O)Nc1ccccc1` gave M1 antag -0.00592, SF1 activator 6.7, M1 ag 0.656, mHtt clearance 0.7 and RORa activator 2.5.
For CN(C)C=Nc1c(Br)cc(Br)c2nonc12 the results were M1 antag -1.89, SF1 activator -6.3, D1 allo mod 0.694, M1 ag 61.5*, mHtt clearance 90.7*, RORa activator -6.6, M1 ag confirm 278* and M4 agonist ctr 617*.
COc1ccc2nc(NC(=O)C3CCCN3S(=O)(=O)c3ccc(C)cc3)sc2c1 (centres undefined) was read as M1 antag -0.297, SF1 activator 16.2, D1 allo mod -1.52, M1 ag -0.405 and RORa activator 16.1.
Screening CCOc1cc(C(=O)Nc2ccccc2N2CCN(S(C)(=O)=O)CC2)cc(OCC)c1OCC returned M1 antag -0.427, SF1 activator 16.3, D1 allo mod -0.194, M1 ag 1.82*, mHtt clearance 23.1, RORa activator -10.1, M1 ag confirm -20.1 and M4 agonist ctr -34.2.
